Screens from PubChem BioAssay.
Yeast life ext: yeast lifespan extension; S. cerevisiae growth with nicotinamide, OD615; deaD strain in restrictive glucose medium; inhibition of the nicotinamide effect, % at 10 µM; AID 775; 130,000 compounds, 0.68% hits;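 active = inhibition above a set limit, placed 3 SD over the median of all compounds, cut at about 26% in these data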
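Assay system: engineered S. cerevisiae DeaD replicative-lifespan strain, galactose-grown log-phase cells; medium: restrictive CSMM-D dextrose medium; also added: nicotinamide, 1.5 mM, co-present with compound; schedule: 48 h compound exposure at 30 °C, humidified; detection: absorbance at 615 nm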
S1P3 antag: S1P3 (human) receptor antagonism; CHO S1P3 NFAT-BLA reporter, FRET fluorescence, antagonist mode; inhibition, % at 4.98 µM; 170,000 compounds, 0.27% hits; AID 485;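 active = inhibition above the plate cutoff, the mean inhibition of test wells on that plate plus 3 SD, cut at about 28% in these data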;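 note: cells challenged with S1P at its EC80 of 0.8 µM; blue over green emission ratio from cleaved BLA substrate after 4 h stimulation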
Target sequence (Q99500 whole entry, looked up): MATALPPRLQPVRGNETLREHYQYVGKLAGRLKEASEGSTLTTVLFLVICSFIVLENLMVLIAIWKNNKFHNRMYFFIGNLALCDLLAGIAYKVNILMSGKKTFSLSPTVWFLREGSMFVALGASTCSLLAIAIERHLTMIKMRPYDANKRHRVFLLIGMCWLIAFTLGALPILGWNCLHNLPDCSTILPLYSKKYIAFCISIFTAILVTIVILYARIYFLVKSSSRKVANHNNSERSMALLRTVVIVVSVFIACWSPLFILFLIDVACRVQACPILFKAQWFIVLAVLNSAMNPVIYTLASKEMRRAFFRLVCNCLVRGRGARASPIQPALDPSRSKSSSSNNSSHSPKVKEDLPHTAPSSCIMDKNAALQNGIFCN
BB579 growth dn: yeast BB579 growth reduction in restrictive medium; S. cerevisiae BB579 growth, OD615, 48 h; 140,000 compounds, 0.51% hits; inhibition, % at 10 µM;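 active = inhibition above a set limit, 3 SD over the mean compound inhibition, cut at about 44% in these data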
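Test system: S. cerevisiae DeaD strain BB579 yeast; Medium: restrictive CSMM-D medium; Compound: one dose, 10 µM compound with 0.25% DMSO; Incubation: 4 h cell preincubation, 48 h compound exposure, 30 °C humidified; Signal: OD at 615 nm; Benchmarks: amphotericin B at 10 µg/mL as positive control.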
Hits are given with their value. In the library only some 0.98% were active in any assay of this set; here they are far more common.

What do the screens show for `CC(C)CN=Cc1c(O)c([N+](=O)[O-])cc2oc3c(c12)CCCC3`?
Yeast life ext: inactive; S1P3 antag: inactive; BB579 growth dn: 68

How did O=C(CN1CCN(c2cccc(Cl)n2)CC1)N1CC(O)CO1 (stereo unspecified) do in these assays?
S1P3 antag: inactive

Results for O=C(N/N=C/c1ccc(F)cc1)c1c(O)c2ccccc2[nH]c1=O ?
Yeast life ext: 57; S1P3 antag: inactive; BB579 growth dn: inactive

What do the screens show for `Cc1nn(CC(=O)OCCOc2ccc(Br)cc2)c(C)c1[N+](=O)[O-]`?
S1P3 antag: inactive

What do the screens show for `O=C(c1ccc(F)cc1)C(CCCCCC(CN1CCOCC1)C(=O)c1ccc(F)cc1)CN1CCOCC1` (stereo unspecified)?
Yeast life ext: inactive; BB579 growth dn: inactive

Results for O=C(O)c1cc2cc(Cl)cc(Cl)c2oc1=O ?
Yeast life ext: inactive; S1P3 antag: inactive; BB579 growth dn: inactive

How did CCN(CC(=O)NC1CCS(=O)(=O)C1)c1nc(-c2ccccc2)nc2ccccc12 (stereo unspecified) do in these assays?
Yeast life ext: inactive; S1P3 antag: 94; BB579 growth dn: inactive

Results for Clc1ccc(CCNc2nc3ccccc3s2)cc1 ?
Yeast life ext: inactive; BB579 growth dn: 68

What do the screens show for `CCOC(=O)c1c(N2C(=O)Nc3ccccc3N2O)sc2c1CCCC2`?
Yeast life ext: 30; S1P3 antag: inactive; BB579 growth dn: inactive

Results for CC(OC(=O)c1nsc(Cl)c1Cl)C(=O)NCc1ccc2c(c1)OCO2 (stereo unspecified) ?
Yeast life ext: inactive; BB579 growth dn: inactive

Results for O=C1c2cccc3c([N+](=O)[O-])ccc(c23)C(=O)N1CCc1ccccn1 ?
S1P3 antag: inactive

Results for CC(=O)c1c(Nc2ccc3c(c2)OCCO3)oc(C)cc1=O ?
Yeast life ext: 27; S1P3 antag: inactive; BB579 growth dn: inactive

How did O=c1c2sc3nc(N4CCOCC4)c4c(c3c2ncn1CCc1ccccc1)CCCC4 do in these assays?
Yeast life ext: inactive; BB579 growth dn: inactive

What do the screens show for `O=C(Cc1cccs1)NNC(=S)NC(=O)c1ccc(F)c(F)c1`?
Yeast life ext: inactive; S1P3 antag: inactive; BB579 growth dn: inactive

How did CCC(=O)N1CCc2cc(S(=O)(=O)CCC(=O)Nc3cccc(C)n3)ccc21 do in these assays?
S1P3 antag: inactive

Results for CC(=O)c1cccc(N(CC(=O)Nc2cccnc2)S(C)(=O)=O)c1 ?
Yeast life ext: inactive; S1P3 antag: inactive; BB579 growth dn: inactive

Results for CSc1nsc(SC)c1C(=O)O ?
S1P3 antag: inactive

How did Cc1ccc(/C=C2/CCc3c([nH]c4ccccc34)C2=O)cc1 do in these assays?
Yeast life ext: inactive; BB579 growth dn: inactive

Results for CCOc1cc(C)c(C(C)C)cc1S(=O)(=O)NCc1ccccn1 ?
Yeast life ext: 59; S1P3 antag: 118; BB579 growth dn: inactive

Results for O=C(N/N=C/c1ccc([N+](=O)[O-])o1)c1cn(-c2ccccc2)nc1-c1ccccc1 ?
Yeast life ext: inactive; S1P3 antag: inactive; BB579 growth dn: inactive

How did O=C(Nc1cccc(-c2cn3ccccc3n2)c1)C1CC1 do in these assays?
Yeast life ext: inactive; BB579 growth dn: inactive

How did COc1cc2nc(/C=C/c3ccc(N(C)C)cc3)sc2cc1SC do in these assays?
Yeast life ext: inactive; S1P3 antag: 55; BB579 growth dn: inactive

Results for N/C(=N\OC(=O)c1cccs1)C1(c2ccc(Cl)cc2Cl)CC1 ?
S1P3 antag: inactive

How did O=C1c2cccc3cccc(c23)C(=O)N1c1ccncc1 do in these assays?
BB579 growth dn: inactive

Results for CCCC(C)NC(=O)Cc1ccc(Br)cc1 (stereo unspecified) ?
Yeast life ext: inactive; S1P3 antag: inactive; BB579 growth dn: inactive

What do the screens show for `COc1cc(S(=O)(=O)NCc2ccccn2)c(OC)cc1Cl`?
BB579 growth dn: inactive

Results for CCCn1nc(C(=O)OCC(=O)Nc2cccc(S(N)(=O)=O)c2)c2ccccc2c1=O ?
S1P3 antag: inactive

What do the screens show for `Cc1oc2cc([N+](=O)[O-])c(O)c([N+](=O)[O-])c2c1C(=O)c1ccc(Cl)cc1`?
S1P3 antag: inactive

Results for C=CCOc1ccccc1CNCc1ccc(F)cc1 ?
S1P3 antag: inactive

How did O=[N+]([O-])c1cc2oc3c(c2c(C=NCc2ccccc2)c1O)CCCC3 do in these assays?
Yeast life ext: 69; S1P3 antag: inactive; BB579 growth dn: inactive

How did CC1CN(C(NC(=O)c2ccccc2)C(Cl)(Cl)Cl)CC(C)O1 (stereo unspecified) do in these assays?
S1P3 antag: inactive

Results for CN1C(=O)c2ccc(N(C)C)cc2C1=O ?
BB579 growth dn: inactive

Results for Cc1cc(=O)[nH]c(-n2nc(C)c(Oc3ccccc3O)c2C)n1 ?
Yeast life ext: inactive; S1P3 antag: inactive; BB579 growth dn: inactive

Results for O=C(Nc1ccccc1)Nc1csc2ccccc12 ?
S1P3 antag: inactive

Results for O=C(NC1CCCc2ccccc21)c1ccccc1 (stereo unspecified) ?
Yeast life ext: inactive; S1P3 antag: inactive; BB579 growth dn: inactive

What do the screens show for `O=C(Cc1ccccc1)NC1CCS(=O)(=O)C1` (stereo unspecified)?
BB579 growth dn: inactive

What do the screens show for `COc1ccc(NC(=O)CC2C(=O)N(Cc3ccccc3)C(=S)N2CCN2CCOCC2)cc1` (stereo unspecified)?
S1P3 antag: inactive

How did O=C(N/N=C/c1cccc(Cl)c1)c1c(O)c2c([nH]c1=O)CCCC2 do in these assays?
S1P3 antag: inactive

What do the screens show for `c1ccc(-c2nc3nonc3nc2-c2ccccc2)cc1`?
Yeast life ext: inactive; S1P3 antag: inactive; BB579 growth dn: 70

How did O=[N+]([O-])c1cc(Cc2ccccc2)cc(C=Nc2ccc(N3CCOCC3)cc2)c1O do in these assays?
Yeast life ext: inactive; S1P3 antag: inactive; BB579 growth dn: 100

What do the screens show for `O=C(O)c1cc2ccc3ccccc3c2oc1=O`?
BB579 growth dn: 64

What do the screens show for `Cc1ccc(-n2nc(C)c3c2OC(N)=C(C#N)C3c2ccoc2)cc1` (stereo unspecified)?
Yeast life ext: 30; S1P3 antag: inactive; BB579 growth dn: inactive

Results for C/C(=N\Nc1ccc(Cl)c(Cl)c1)c1ccc(-n2ccnc2)cc1 ?
Yeast life ext: inactive; S1P3 antag: inactive; BB579 growth dn: 95

How did Cc1cc2c(ccc3[nH]onc32)n1 do in these assays?
Yeast life ext: inactive; S1P3 antag: inactive; BB579 growth dn: inactive

What do the screens show for `CC(C)n1nc(C(=O)Oc2ccc(Cl)cc2)c2ccccc2c1=O`?
Yeast life ext: 29; S1P3 antag: inactive; BB579 growth dn: inactive

How did COc1ccc(CCNC(=O)c2c(O)c3cccc4c3n(c2=O)CC4)cc1 do in these assays?
Yeast life ext: inactive; S1P3 antag: inactive; BB579 growth dn: inactive

What do the screens show for `CC1=NN(Cc2ccccc2)C(=O)C1C(c1ccncc1)C(C#N)C#N` (stereo unspecified)?
S1P3 antag: inactive

How did N/C(=N\OC(=O)c1ccc(Cl)cc1Cl)c1ccccc1 do in these assays?
Yeast life ext: inactive; BB579 growth dn: 96

How did COc1ccc(CNC(=O)c2c(O)c3cccc4c3n(c2=O)CCC4)cc1OC do in these assays?
Yeast life ext: 34; S1P3 antag: inactive; BB579 growth dn: inactive
